This is a sample that favours compounds with a hit; in the whole collection about 3.3% have one here.
TDP2 inh: blocks human TDP2 phosphodiesterase activity; recombinant TDP2, T5PNP hydrolysis, p-nitrophenol absorbance 415 nm; inhibition, % at 12.8 µM; hit rate 0.34% among 370,000; AID 720702;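 active = inhibition above the mean of all tested compounds plus 3 SD, set per campaign, cut at about 25% in these data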;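 note: 0% = DMSO with enzyme and 100% = buffer with substrate but no TDP2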
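System: recombinant human TDP2 / Amount: 120 nM TDP2 per well / Also added: 5 mM T5PNP chromogenic substrate / Doses: 12.8 µM single point, 1% DMSO / Incubation: 2 h at 37 °C / Detection: p-Nitrophenol epi absorbance / Evaluation: % inhibition relative to enzyme-containing and enzyme-free wells / Repeats: singlicate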
UHRF1 MBD2 ctr: human UHRF1 methylated DNA binding inhibitors. UHRF1 binding to methylated oligo, TR-FRET. inhibition, % at 4.4 µM. hit rate 0.75% among 370,000. AID 687016; in the data active = inhibition above about 21%;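 note: UHRF1 SRA domain binding a hemimethylated CpG hairpin DNA probe; 0% = median of test compound wells and 100% = reference inhibitor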
SIAE primary: inhibitors of human sialic acid acetylesterase SIAE. inhibition, % at 9.66 µM. SIAE FP-Rh probe binding, fluorescence polarization. hit rate 0.69% among 370,000. AID 1053197. Q9HAT2;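 active = inhibition above a cutoff: mean of compounds within the control limits plus 3 SD of those, cut at about 17% in these data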;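 note: 0% = plate median of compound wells and 100% = probe without SIAE protein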
LEDGF integ inh: blocks HIV-1 LEDGF/p75-dependent DNA integration. inhibition, % at 3.7 µM. hit rate 0.64% among 370,000. AID 743269. TR-FRET IN-LEDGF/p75 DNA integration, Eu/Cy5;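 active = inhibition above the screen-wide mean plus 3 SD, cut at about 13% in these data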;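 note: signal is the Cy5 over europium emission ratio at 671 and 618 nm; 0% = plate median of compound wells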
MBD2 inh: inhibitors of human MBD2 binding to methylated oligonucleotide | TR-FRET | hit rate 0.31% among 370,000 | inhibition, % at 4.4 µM | Q9UBB5; in the data active = inhibition above about 13%
PRMT1 inh: inhibitors of human PRMT1; Q99873; recombinant PRMT1, activity-based probe fluorescence polarization; inhibition, % at 2.79 µM; hit rate 1.3% among 370,000;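 active = inhibition above about 21% made by adding two undisclosed values, limit read from the data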
Target sequence (Q99873 whole entry, looked up): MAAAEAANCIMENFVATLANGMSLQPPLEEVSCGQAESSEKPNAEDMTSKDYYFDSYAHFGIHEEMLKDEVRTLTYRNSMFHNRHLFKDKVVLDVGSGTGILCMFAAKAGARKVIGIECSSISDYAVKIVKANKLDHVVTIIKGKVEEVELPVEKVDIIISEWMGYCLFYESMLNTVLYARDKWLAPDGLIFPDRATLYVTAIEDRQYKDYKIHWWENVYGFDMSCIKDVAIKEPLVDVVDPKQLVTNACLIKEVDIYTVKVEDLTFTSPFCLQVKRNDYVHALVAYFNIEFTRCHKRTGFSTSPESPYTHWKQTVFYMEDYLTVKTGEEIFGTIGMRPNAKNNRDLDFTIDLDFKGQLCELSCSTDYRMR
PRMT1 confirm: confirmation of human PRMT1 inhibitors | inhibition, % at 2.79 µM | shares compounds with PRMT1 inh | recombinant His-PRMT1, activity-based probe fluorescence polarization | hit rate 42% among 3,300 | AID 687036;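 active = mean inhibition across replicates above the hit cutoff derived for the earlier primary screen, cut at about 22% in these data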
An asterisk follows results filed as active; . = not tested or not shown.

SMILES	TDP2 inh	UHRF1 MBD2 ctr	SIAE primary	LEDGF integ inh	MBD2 inh	PRMT1 inh	PRMT1 confirm
O=C(Sc1cccc2cccnc12)c1ccc(F)cc1	-1.2	-27.6	-2.2	-12.8	-11.7	26.9*	27.5*
COc1ccc(Br)cc1C1CC(=O)N2CN(Cc3ccccc3)CSC2=C1C#N (stereo not given)	-4.1	-0.4	-1.6	2.9	-2.8	25.0*	20.1
N#CC1=C(SCC(=O)c2ccccc2)NC2=C(C(=O)CCC2)C1c1ccco1 (stereo not given)	-7.0	4.4	-2.9	5.8	2.9	34.8*	2.6
CCCN1CNC(=S)N(Cc2ccccc2)C1	9.5	-4.9	-3.9	2.2	0.7	-1.8	.
Cc1nn(-c2ccccc2)c2sc(C(=O)NC3CCCCCC3)cc12	-2.2	2.3	-6.8	-1.4	7.7	-0.3	.
O=C1CS/C(=C\S(=O)(=O)c2ccc(Cl)cc2)N1	-5.5	4.1	-0.5	-1.7	-0.2	31.5*	22.4*
COC(=O)C1CCN(C(=O)c2ccc3nccnc3c2)CC1	14.5	-1.1	3.4	-3.8	2.2	26.1*	3.9
COc1cccc(Cn2cc(COC(=O)N3CCOCC3)nn2)c1	-1.7	2.1	0.4	-0.9	-0.4	1.2	.
CCN(CCO)C(=O)c1ccc2oc(Cc3ccc(Cl)cc3)nc2c1	-7.9	4.5	4.4	1.2	-0.8	-0.6	.
COc1ccc(CCN(Cc2cccs2)S(=O)(=O)c2ccc(F)cc2)cc1OC	-15.7	0.6	-12.2	5.5	-1.4	-6.2	.
CCc1ccc2nc(/N=C(\N)NC(=O)c3ccccc3)nc(C)c2c1	7.0	1.4	-12.9	3.5	0.3	-1.3	.
CCN1CCSc2ccc(C(=O)NCc3ccccc3F)cc21	0.7	-1.5	8.1	2.7	-3.9	51.9*	4.4
CCCCC1=CC2=CC(=O)C(C)(OC(=O)CC)C(=O)C2=CO1 (stereo not given)	0.0	-1.3	-4.2	6.0	-5.3	12.5	.
Cc1cc(C)cc(NC(=O)OC2CC3CC2[C@H]2CCCCN2[C@H]3Cc2ccccc2)c1 (stereo not given in full)	-1.4	-0.1	-3.9	0.9	-3.1	-6.3	.
Fc1ccccc1/C=N/Nc1nn[nH]n1	-4.5	-2.0	1.1	1.9	0.2	2.0	.
O=C(c1ccc(Br)o1)N1CCC(Cc2ccccc2)CC1	0.7	-2.1	4.0	-1.6	1.4	-2.3	.
Cc1ccccc1N(C)C(=O)C1CCCN1S(=O)(=O)c1cccc2cccnc12 (stereo not given)	-10.2	1.6	-0.6	-4.0	3.8	1.6	.
CCOc1ccc(-n2c(SCC(=O)Nc3ccccc3-c3ccccc3)nnc2-c2ccccc2)cc1	-6.5	0.0	-1.9	-0.6	-5.5	-2.9	.
CCN(C(=O)CSc1nnc(-c2cccc(Cl)c2)n1N)c1c(N)n(Cc2ccccc2)c(=O)[nH]c1=O	-1.2	-1.2	0.0	2.9	0.6	31.5*	37.7*
O=C(NC1=NCCS1)c1csc2ccccc12	-11.5	-1.7	0.2	5.6	3.4	27.1*	8.6
CC(=O)NC1=C(NC2CCS(=O)(=O)C2)C(=O)c2ccccc2C1=O (stereo not given)	18.7	-5.3	0.6	4.7	-12.6	43.9*	67.4*
O=C1CC(N2CCSCC2)C(=O)N1c1ccccc1 (stereo not given)	-3.4	2.5	1.9	-4.4	0.5	10.1	.
CC1=C(C)CS(=O)N(S(=O)(=O)c2ccc(Cl)cc2)C1 (stereo not given)	-0.4	1.7	-5.6	-1.8	3.4	34.3*	43.1*
O=C(O)C1Nc2c(Cl)cc(Cl)c(Cl)c2C2C=CCC12 (stereo not given)	-16.6	4.7	10.5	4.4	1.1	21.0	.
Cc1ccc(-c2csc(Nc3ccc(S(N)(=O)=O)cc3)n2)o1	-14.2	-5.0	6.8	3.0	-2.4	71.5*	39.7*
SMILES	TDP2 inh	UHRF1 MBD2 ctr	SIAE primary	LEDGF integ inh	MBD2 inh	PRMT1 inh	PRMT1 confirm
COC(=O)CSCc1nc2ccccc2[nH]c1=O	-0.1	-8.1	8.5	-0.6	0.1	34.0*	55.4*
CCN(CC)C(=O)CC[C@@H]1CC[C@]2(CCCN(Cc3ccc(Br)cc3)C2)O1	4.0	-1.4	11.5	6.8	-3.8	1.2	.
Cc1ccc(C(=S)N2CCN(Cc3ccccc3)CC2)s1	5.5	-0.9	1.7	-3.4	6.9	42.1*	52.9*
COc1cc(/C=C2\SC(=S)N(NC(=O)c3ccccc3O)C2=O)ccc1O	-11.0	-4.9	-98.2	-3.4	-10.7	5.2	.
Fc1cccc(Cc2c(-c3ccco3)nc3c(Cl)cc(C(F)(F)F)cn23)c1	1.4	17.5	-2.9	0.2	3.9	37.7*	23.1*
O=C1CN(/N=C/c2ccc([N+](=O)[O-])o2)C(=O)N1	-8.2	5.0	-5.6	6.7	0.8	29.6*	-1.4
COCCSc1nc2c(c(=O)[nH]c(=O)n2C)n1CCCc1ccccc1	7.5	-0.8	-1.6	-4.3	0.3	1.5	.
CCOC(=O)c1c(-c2ccc(C)o2)csc1NC(=O)CN1CCCCC1	-8.5	-2.1	3.0	-0.3	-5.3	43.4*	9.0
O=C(O)CCC(=O)Nc1sc2c(c1C(=O)Nc1ccccc1)CCCCC2	1.6	5.7	-3.0	0.7	1.0	37.5*	5.2
Cc1c(CCCC(=O)O)sc(N)c1C(=O)c1cccc(C(F)(F)F)c1	-5.7	0.0	-0.8	2.6	3.2	31.4*	11.3
O=C(Nc1ccc(S(=O)(=O)NC2=NCCCCC2)cc1)c1cccs1	-4.7	3.4	6.2	4.7	3.2	69.8*	-3.7
COc1ccc(N2CCN(c3ncnc4c3cnn4-c3ccc(C)cc3C)CC2)cc1	1.9	-1.4	-2.3	0.1	-5.9	-2.5	.
COC(=O)C1CN(CCc2ccccc2)CCS(=O)(=O)N1Cc1ccc(Cl)cc1 (stereo not given)	0.0	-2.5	0.2	-1.7	-2.8	0.4	.
Cc1cc(C)c(S(=O)(=O)NCC23C=CC(O2)C2C(=O)N(c4ccccc4)C(=O)C23)c(C)c1 (stereo not given)	0.5	-0.8	-3.7	2.5	5.0	53.6*	4.2
CSc1nc2c(c(=O)[nH]c(=O)n2C)n1Cc1ccc(Cl)cc1	-3.8	-2.2	3.2	8.8	-0.9	66.2*	6.8
Cn1c(=O)cc(Nc2ccccc2)[nH]c1=O	-0.8	-2.4	-1.8	-1.0	-1.7	0.4	.
O=C(NC(=S)N1CCCCC1CO)c1cccs1 (stereo not given)	-20.6	4.7	-8.1	5.2	-0.5	33.4*	13.4
COc1cc(/C=C2/C(=O)N(c3ccc(C)c(C)c3)N=C2C)cc([N+](=O)[O-])c1O	19.0	-9.1	9.9	-2.9	-1.4	0.1	.
CN1C(=O)c2cc(NS(=O)(=O)c3cccc(F)c3)ccc2OC[C@@H]2O[C@H](CC(=O)O)CC[C@H]21	-1.6	-1.0	-1.3	3.4	0.8	-8.7	.

Source: PubChem
